Shown are actives, neighbours in structure and some others; about 4.2% of the full set was active somewhere.
UPR CHOP act: activators of apoptotic CHOP UPR arm, primary screen, cell-based, CHO-CHOP luciferase reporter, luminescence, uHTS; UPR activation; percent of tunicamycin response over DMSO baseline; activation, % at 10 µM; actives 0.34% (n = 330,000); AID 449763, 2010;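 active = at 10 µM dose, activation of 40% or more, normalized to positive control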;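 also: 100% = tunicamycin at 10 µg/mL and 0% = DMSO alone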
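Assay system: CHO cells with stable CHOP pathway luciferase reporter; Buffer or medium: F12 plus 10% serum; Times: 16-18 h cell attachment, then 6 h compound exposure, 37 °C; Signal: luciferase luminescence; Read-out basis: percent activation relative to tunicamycin control; Control set: tunicamycin high control, DMSO low control.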
UPR XBP1 act: activators of adaptive XBP1 UPR arm, primary screen, cell-based, CHO-XBP1 luciferase reporter, luminescence, uHTS | IRE1-XBP1 UPR activation; percent of tunicamycin response, DMSO as zero | activation, % at 20 µM | actives 0.33% (n = 330,000);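 active = versus positive control, 20 µM dose yields 30% or more activation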;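 also: 100% = tunicamycin at 10 µg/mL and 0% = DMSO only wells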
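Material: CHO-XBP1 cells stably carrying IRE1-XBP1-driven luciferase reporter | Medium: F12 with 10% serum | Compound dosing: 20 µM single concentration, DMSO 1% | Incubation: Overnight seeding at 37 °C, 6 h compound treatment at 37 °C | Detection: Steady-Glo luminescence read | Read-out basis: % activation of reporter signal versus tunicamycin and DMSO controls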
ANO1 block: TMEM16A chloride channel inhibitors, primary screen, cell-based, HTS. Anoctamin-1 (Mus musculus), Q8BHY3. HEK293 TMEM16A/YFP iodide influx fluorescence, ionomycin. normalized B-score (activity score, 25-100; higher = stronger inhibition) at 10 µM. actives 1.2% (n = 310,000);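 active = ratio plate-corrected score three or more library SD toward inhibition, starting fluorescence score within five deviations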;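 also: score derived from kinetic fluorescence span divided by baseline fluorescence per well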
Target sequence (Q8BHY3 whole entry, looked up): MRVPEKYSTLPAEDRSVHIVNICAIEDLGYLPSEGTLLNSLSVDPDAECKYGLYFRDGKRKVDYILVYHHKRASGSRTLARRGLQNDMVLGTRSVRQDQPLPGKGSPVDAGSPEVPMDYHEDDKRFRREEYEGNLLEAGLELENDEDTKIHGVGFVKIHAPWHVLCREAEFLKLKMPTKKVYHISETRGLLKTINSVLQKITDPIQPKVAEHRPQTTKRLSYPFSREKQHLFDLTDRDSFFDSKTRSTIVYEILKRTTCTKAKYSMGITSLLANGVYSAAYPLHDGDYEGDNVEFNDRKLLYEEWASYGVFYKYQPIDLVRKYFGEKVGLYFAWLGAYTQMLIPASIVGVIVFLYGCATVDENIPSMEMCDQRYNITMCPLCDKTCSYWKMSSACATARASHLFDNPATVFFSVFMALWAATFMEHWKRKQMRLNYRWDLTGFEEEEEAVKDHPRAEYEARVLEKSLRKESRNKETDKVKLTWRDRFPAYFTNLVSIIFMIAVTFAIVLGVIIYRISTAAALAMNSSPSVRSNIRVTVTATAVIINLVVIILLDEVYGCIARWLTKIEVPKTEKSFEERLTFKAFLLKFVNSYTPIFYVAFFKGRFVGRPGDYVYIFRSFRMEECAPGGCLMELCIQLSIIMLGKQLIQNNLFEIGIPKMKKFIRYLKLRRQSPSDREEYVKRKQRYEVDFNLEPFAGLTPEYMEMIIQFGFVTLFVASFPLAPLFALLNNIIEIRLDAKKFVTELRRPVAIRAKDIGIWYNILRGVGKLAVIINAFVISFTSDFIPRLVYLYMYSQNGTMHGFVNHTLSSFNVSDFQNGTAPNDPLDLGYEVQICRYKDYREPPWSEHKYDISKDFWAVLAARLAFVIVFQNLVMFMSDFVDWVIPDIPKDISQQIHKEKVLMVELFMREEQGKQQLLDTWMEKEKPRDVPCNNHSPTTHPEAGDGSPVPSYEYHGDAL
CHOP inh: inhibitors of CHOP promoter induction, primary screen, cell-based, unfolded protein response, luciferase reporter; CHO-K1 CHOP-promoter luciferase, tunicamycin-induced, 15-18 h; inhibition, % at 10 µM; actives 3.8% (n = 220,000); AID 2732, 2010;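 active = compounds that reduced the stress-induced luciferase reporter signal by more than about 70% of percent inhibition, limit read from the data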;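 also: 0% = tunicamycin plus vehicle and 100% = wells without tunicamycin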
ANO1 activ: TMEM16A chloride channel activators or potentiators, primary screen, cell-based, HTS; Anoctamin-1 (Mus musculus), Q8BHY3; HEK293 TMEM16A/YFP-H148Q/I152L, iodide quench fluorescence; stronger effect = lower value; B-score at 10 µM; actives 0.3% (n = 340,000); AID 623877, 2012;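 active = fluorescence-ratio B-score plate-corrected deviation score at least 3 library SD below zero, with starting fluorescence score within 5 deviations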;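 also: channel opened by trigger with iodide after compound preincubation; score built on the fluorescence ratio of max minus min over baseline; more negative score means more quench and so TMEM16A activation or potentiation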
Hep lipid drop: inhibitors of hepatocyte lipid droplet formation, primary screen, imaging, high-throughput imaging, BODIPY stain. actives 0.4% (n = 240,000). inhibition, % at 6.5 µM. AML12 mouse hepatocytes, oleate lipid droplets;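 active = lipid droplet intensity inhibited by at least 50%, with more than 500 cells counted; inconclusive = wells with under 300 cells, treated as cytotoxic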
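Material: mouse AML12 hepatocyte cell line, fixed after treatment; Timing: compound with oleate, overnight; Technique: high-content imaging of BODIPY-stained droplets and DAPI nuclei; Probe or stimulus: oleate, 100 µM final; Dosing: compound at 6.5 µM only.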
XBP1 UPR conf: IRE1-XBP1 UPR arm activators, confirmation, cell-based, CHO-XBP1 luciferase reporter, luminescence, single concentration; actives 63% (n = 1,000); activation, % at 20 µM; AID 485299, 2010; shares compounds with UPR XBP1 act;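 active = reporter signal at least 30% of the positive control's activation in two or more of four replicate wells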;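 also: plate controls were DMSO negative control for no effect and tunicamycin 10 µg/mL positive control for full effect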
* hit, by the source's call; i = inactive; ? = inconclusive; . = no result shown.

SMILES | UPR CHOP act | UPR XBP1 act | ANO1 block | CHOP inh | ANO1 activ | Hep lipid drop | XBP1 UPR conf
CCCNC(=O)c1ccc2c(=O)c(O)c(-c3ccc(OC)cc3)[nH]c2c1 | 3 | 63* | i | 39 | i | . | 56*
COc1cc2ccccc2cc1C(=O)N(CCN(C)C)c1nc2ccc(Br)cc2s1 | -2 | -7 | i | . | i | -2 | .
CC(CN1CCCCC1)OC(=O)c1ccc(Cl)cc1 (stereo not given) | -1 | 35* | i | 9 | i | . | 1
O=C(NC1CCCc2c1cnn2-c1ccc(F)cc1F)c1ccccn1 (stereo not given) | -1 | 0 | i | 6 | i | 32 | .
CC(C)(C)C(=O)NC(=S)NNC(=O)c1sc2ccccc2c1Cl | 20 | 35* | 100* | 110* | -12* | -22 | 31*
Cc1ccc(-c2nnn(CC(=O)N(Cc3cccs3)C(C(=O)NC3CCCCC3)c3ccco3)n2)o1 (stereo not given) | 1 | 48* | i | 17 | i | -4 | 39*
CC1CCN(C(=O)CN2C(=O)C(=O)N(C)C2=O)c2ccccc2S1 (stereo not given) | 0 | -1 | . | . | i | . | .
Cc1cccc(OCC(=O)Nc2ccc(NC(=O)c3ccco3)cc2)c1 | 1 | -1 | . | . | i | 0 | .
O=C(CN1CCN(Cc2ccccc2)CC1)Nc1ccc(N2CCOCC2)cc1 | 0 | -2 | i | -11 | i | 0 | .
O=C1CC(c2cccc(O)c2)Oc2ccccc21 (stereo not given) | 3 | 5 | . | . | i | . | .
CCCCCC1CCC(c2ccc(/C(N)=N/O)cc2)CC1 (stereo not given) | 2 | 32* | i | 18 | i | 1 | 3
Cc1ccc2c(c1)C(=O)C(=O)N2Cc1ccc(Br)cc1 | 2 | 52* | . | . | i | . | 40*
CCC(C)c1ccc(NC(=O)NCCN2CCCCC2)cc1 (stereo not given) | 1 | 0 | i | . | i | 0 | .
Cc1ccc(NC(=O)c2c(C)nc3sc(C(=O)NC4CCCC4)c(N)c3c2-c2ccco2)c(C)c1 | 26 | 63* | i | 38 | i | 16 | 105*
O=C(Nc1ccc(Cl)cc1)Nc1ccccc1Sc1ncc([N+](=O)[O-])s1 | 12 | 40* | i | 37 | i | -20 | 31*
Cc1nc2ccc([N+](=O)[O-])cc2nc1C | 1 | 0 | i | -4 | i | -5 | .
COC(=O)c1cc(C(=O)OCC(=O)NCc2ccc3c(c2)OCO3)cc([N+](=O)[O-])c1 | 0 | -1 | i | -24 | i | -2 | .
COc1ccc(-c2sc3ccccc3c2-c2ccc(OCCN(C)C)cc2)cc1 | 12 | 44* | . | . | i | . | 58*
COc1cccc(C(=O)Nc2ccc3c(c2)C(=O)c2ccccc2C3=O)c1 | 24 | 91* | i | 12 | i | -7 | 4
CC(=O)NC12CC3CC(C1)CC(C(=O)N(C)Cc1cccc(Cl)c1Cl)(C3)C2 | 1 | -3 | i | . | i | -18 | .
CCOc1cc(/C=N\Nc2ccc([N+](=O)[O-])cc2)ccc1OCC(=O)Nc1ccc(C)c(C)c1 | 7 | 44* | i | 27 | i | . | 66*
COc1ccc(CCNC(=O)c2cc3c(=O)n4ccccc4nc3n(Cc3ccco3)c2=N)cc1OC | 7 | 43* | i | . | i | 1 | -3
COc1ccc(C(=O)Nc2cccc(/C=C/c3nc4ccccc4c(=O)[nH]3)c2)cc1 | 5 | 52* | i | 91* | i | 8 | 69*
COc1ccc(C(C)NC(=O)c2ccncc2)cc1 (stereo not given) | 2 | -7 | i | . | i | -14 | .
COC(=O)C1C(O)=C(C=Nc2cccc3ccccc23)C(=O)CC1(C)C (stereo not given) | 9 | 121* | i | 52 | i | 14 | 110*
SMILES | UPR CHOP act | UPR XBP1 act | ANO1 block | CHOP inh | ANO1 activ | Hep lipid drop | XBP1 UPR conf
Cn1nnnc1Sc1ncnc2scc(-c3ccc(Cl)cc3)c12 | 1 | 46* | . | . | i | . | 113*
COc1cc(-c2noc(C)c2C#Cc2ccc(N)cc2)cc(OC)c1OC | 3 | 59* | i | . | i | . | 24
COc1cc(CNC(C)(C)CO)cc(Br)c1OCc1ccccc1 | 1 | -1 | i | -12 | i | 3 | .
COc1ccc(C)cc1NC(=O)c1cc2c(=O)n3ccccc3nc2n1C | 0 | 1 | i | -24 | i | 20 | .
CC(Oc1cccc(Cl)c1)C(=O)Nc1nc(-c2ccccn2)cs1 (stereo not given) | 2 | 3 | i | . | i | . | .
Cc1sc2ncn(-n3c(C)ccc3C)c(=O)c2c1C | 0 | -5 | i | 27 | i | . | .
N#C/C(=N\Nc1ccc(S(=O)(=O)N2CCOCC2)cc1)C(N)=S | 2 | -1 | i | 4 | i | 19 | .
COc1ccc(OC)c(Nc2nc(NCc3ccco3)nc(N)c2[N+](=O)[O-])c1 | 1 | 55* | i | 34 | i | 43 | 62*
CCCCN1C(=O)C(=O)c2cc(Cl)ccc21 | 7 | 42* | . | . | . | . | 38*
COCCCn1c(=NC(=O)c2ccccc2)c(C#N)cc2c(=O)n3cccc(C)c3nc21 | 3 | 43* | i | 2 | i | 3 | -2
COc1cccc(C(=O)OCC(=O)c2ccc(Br)s2)c1OC | 1 | 2 | . | . | i | . | .
COC(=O)Cc1ccc(NC(=O)c2ccc(Br)o2)cc1 | 2 | 6 | i | -13 | i | -5 | .
Cc1ccc(CN2C(=O)C(=O)c3cc(C)ccc32)cc1 | 4 | 35* | . | . | i | . | 29*
O=C(Cn1ncc2c([nH]c3ccccc32)c1=O)NCCCN1CCN(c2ccccc2)CC1 | 2 | -6 | i | . | i | 24 | .
CN(CC(=O)Nc1ccccc1C(F)(F)F)Cc1c(O)ccc2ccccc12 | 1 | 0 | i | . | i | 10 | .

Bioassay records: PubChem BioAssay, several laboratories
